Measured values reported in publication PMC2587418 (Journal of medicinal chemistry, 2008).
Where two headings read alike, the source gives them in different places.

Experiments:
[1] = assay type: in vivo, rat; conditions: pretreated with 3 (10 mg/kg i.v.)
Method in brief: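 Adult male Sprague-Dawley rats (225–250 g) were pretreated by tail vein with a selective CB1 inverse agonist (10 mg/kg, i.v.) or its vehicle. After 15 min they received the test compound (30 μg/kg, i.v.) and were killed by cervical dislocation at 0.25, 0.5, 1, 2, 4 or 8 h, three rats per time point. Frontal cortex was weighed, homogenised in four volumes MeCN with 0.1% HCO2H, and quantified by LC-MS.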

[2] = molecular target: human CB1 receptors (Homo sapiens, UniProt P21554); assay: CB1 GTPγ35S potency assay; assay type: biochemical; conditions: ratio of CB2 Kb to CB1 Kb; fold
[3] = monkey; within 10-20 min after injection; cited from earlier work

Sequence of human CB1 receptors (P21554 whole entry): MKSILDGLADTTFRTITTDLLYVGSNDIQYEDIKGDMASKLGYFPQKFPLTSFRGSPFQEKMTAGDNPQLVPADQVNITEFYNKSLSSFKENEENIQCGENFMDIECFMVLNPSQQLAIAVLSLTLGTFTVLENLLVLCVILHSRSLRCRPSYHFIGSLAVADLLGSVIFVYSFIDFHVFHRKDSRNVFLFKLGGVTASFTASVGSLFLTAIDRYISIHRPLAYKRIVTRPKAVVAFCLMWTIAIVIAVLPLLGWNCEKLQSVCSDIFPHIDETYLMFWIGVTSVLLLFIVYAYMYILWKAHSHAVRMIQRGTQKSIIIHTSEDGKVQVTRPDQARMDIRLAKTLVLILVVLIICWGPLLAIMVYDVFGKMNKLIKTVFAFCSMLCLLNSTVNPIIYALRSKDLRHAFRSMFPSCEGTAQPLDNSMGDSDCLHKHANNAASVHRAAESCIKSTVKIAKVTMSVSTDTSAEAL

| Ligand quantifiability in frontal cerebral cortex ([1]; at 4 h after injection) | CB1 versus CB2 selectivity [2] | Ligand quantifiability in frontal cerebral cortex ([1]; at 2 h after injection) | Compound | Brain standardized uptake value [3] |
| --- | --- | --- | --- | --- |
| not quantifiable | – | – | COc1cccc([C@H]2C[C@@H](N[C@H](C)c3ccccc3)C(=O)N2c2ccc(C(F)(F)F)cc2)c1 [Ligand 8, (3R,5R)-5-(3-Methoxy-phenyl)-3-((R)-1-phenyl-ethylamino)-1-(4-trifluoromethyl-phenyl)-pyrrolidin-2-one] | – |
| – | 2,160 | – | COc1cccc([C@H]2C[C@@H](N[C@H](C)c3ccc(F)cc3)C(=O)N2c2ccc(C(F)(F)F)cc2)c1 [Ligand 16, (3R,5R)-3-[(R)-1-(4-Fluoro-phenyl)-ethylamino]-5-(3-methoxy-phenyl)-1-(4-trifluoromethyl-phenyl)-pyrrolidin-2-one] | – |
| not quantifiable | 3,580 | – | C[C@@H](N[C@@H]1C[C@H](c2cccc(OCF)c2)N(c2ccc(C(F)(F)F)cc2)C1=O)c1ccccc1 [Ligand 20, (3R,5R)-5-(3-Fluoromethoxy-phenyl)-3-((R)-1-phenyl-ethylamino)-1-(4-trifluoromethyl-phenyl)-pyrrolidin-2-one] | – |
| – | >19,500 | could not be quantified | C[C@@H](N[C@@H]1C[C@H](c2cccc(OCCF)c2)N(c2ccc(C(F)(F)F)cc2)C1=O)c1ccccc1 [Ligand 22, (3R,5R)-5-[3-(2-Fluoro-ethoxy)-phenyl]-3-((R)-1-phenyl-ethylamino)-1-(4-trifluoromethyl-phenyl)-pyrrolidin-2-one] | – |
| – | – | – | C[C@@H](N[C@@H]1C[C@H](c2cccc(O[11CH3])c2)N(c2ccc(C(F)(F)F)cc2)C1=O)c1ccccc1 [[^11C]8, [methyl-^11C](3R,5R)-5-(3-methoxy-phenyl)-3-((R)-1-phenyl-ethylamino)-1-(4-trifluoromethyl-phenyl)-pyrrolidin-2-one] | ~600 % SUV |
